Measured values from ChEMBL document CHEMBL4251619, “A new family of densely functionalized fused-benzoquinones as potent human protein kinase CK2 inhibitors” (Eur J Med Chem, 2018).
Activity calls are given as the source filed them. The rule behind the calls is not given here.

Key:
[1] = target: T1, Casein kinase II alpha/beta (Homo sapiens, UniProt P68400); experiment: Inhibition of human CK2-alpha/beta expressed in Escherichia coli BL21(DE3) using RRRDDDSDDD peptide as substrate after 15 mins by capillary electrophoresis method
[2] = test system: MCF7; experiment: Cytotoxicity against human MCF7 cells assessed as inhibition of cell viability at 100 uM after 48 hrs by MTT assay relative to control; assay type: functional; conditions: MCF7, 48 h
Procedure, shortened: (§1)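 MCF-7 cells grown in RPMI 1640 with GlutaMax and 10% FCS. Seeded at 1 x 10^5 cells/well and left overnight, then given fresh medium with inhibitor at 10 or 100 µM; 1% DMSO as control. After 48 h at 37 °C, 5% CO₂, MTT was added (0.5 mg/mL final) for 2 h. Formazan dissolved in DMSO and read at 570 nm against 630 nm reference. Triplicates, three independent experiments, mean ± SD.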

[3] = test system: MCF7; experiment: Cytotoxicity against human MCF7 cells assessed as inhibition of cell viability at 10 uM after 48 hrs by MTT assay; assay type: functional, cell-based; procedure, shortened: as §1
[4] = target: T1, Casein kinase II alpha/beta; experiment: ATP-competitive inhibition of human CK2-alpha/beta expressed in Escherichia coli BL21(DE3) using RRRDDDSDDD peptide as substrate after 15 mins in presence of varying levels of ATP by capillary electrophoresis method
[5] = target: Casein kinase 2 (Homo sapiens, UniProt P67870+P68400+P19784+Q8NEV1); experiment: Inhibition of CK2 (unknown origin); assay type: protein assay

IC50 [1]	Ki [4]	IC50 [5]	Compound	inhibition at 100 µM [2]	inhibition [3]
570 nM	390 nM	–	CCCCCCCCCCCC1=C(O)C(=O)C2=C(OC(N)=C(C#N)C2c2ccccc2)C1=O (stereo unspecified)	50%	inactive
840 nM	–	–	CCCCCCCCCCCC1=C(O)C(=O)C2=C(OC(N)=C(C#N)C2c2ccc(OC)cc2)C1=O (stereo unspecified)	55%	inactive
996 nM	–	–	CCCCCCCCCCCC1=C(O)C(=O)C2=C(OC(N)=C(C#N)C2c2cccc(F)c2)C1=O (stereo unspecified)	60%	inactive
1440 nM	–	–	CCCCCCCCCCCC1=C(O)C(=O)C2=C(OC(N)=C(C#N)C2c2ccncc2)C1=O (stereo unspecified)	–	–
1990 nM	–	–	CCCCCCCCC1=C(O)C(=O)C2=C(OC(N)=C(C#N)C2c2ccc([N+](=O)[O-])cc2)C1=O (stereo unspecified)	–	–
900 nM	–	< 1 µM	CCCCCCCCCCCC1=C(O)C(=O)C2=C(OC(N)=C(C#N)C2c2ccc(Cl)cc2)C1=O (stereo unspecified)	–	inactive
3710 nM	–	–	CCCCCCCCCCCC1=C(O)C(=O)C2=C(OC(N)=C(C#N)C2CCCCCC)C1=O (stereo unspecified)	–	–
1940 nM	–	–	CCCCCCCCCCCC1=C(O)C(=O)C2=C(OC(N)=C(C#N)C2c2ccc3c(c2)OCO3)C1=O (stereo unspecified)	–	–
220 nM	–	–	CCCCCCCCCCCC1=C(O)C(=O)C2=C(OC(N)=C(C#N)C2c2ccc([N+](=O)[O-])cc2)C1=O (stereo unspecified)	90%	inactive
720 nM	–	–	CCCCCCCCCCCC1=C(O)C(=O)C2=C(OC(N)=C(C#N)C2c2ccco2)C1=O (stereo unspecified)	–	–
890 nM	–	–	CCCCCCCCCCCC1=C(O)C(=O)C2=C(OC(N)=C(C#N)C2c2cccc([N+](=O)[O-])c2)C1=O (stereo unspecified)	65%	inactive
1360 nM	–	–	CCCCCCCCCCCC1=C(O)C(=O)C2=C(OC(N)=C(C#N)C2c2ccc(C(=O)O)cc2)C1=O (stereo unspecified)	–	–
1380 nM	–	–	CCCCCCCCCCCC1=C(O)C(=O)C2=C(OC(N)=C(C#N)C2c2cccnc2)C1=O (stereo unspecified)	–	–
